Compound activity (PubChem BioAssay)
EBI2 antag = EBI2 receptor antagonists, beta-arrestin recruitment, primary screen, cell-based, luminescence, 7a,25-OHC stimulation, uHTS; G-protein coupled receptor 183 (Homo sapiens), P32249; hit rate 0.81% among 360,000; inhibition, % at 5 µM; 7a,25-OHC stimulated; in the data active = inhibition above about 38%;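 also: enzyme fragment complementation signal reports receptor beta-arrestin coupling in cells; 0% = agonist plus DMSO wells and 100% = wells without agonist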
Target sequence (P32249 whole entry, looked up, the tested form may be a part): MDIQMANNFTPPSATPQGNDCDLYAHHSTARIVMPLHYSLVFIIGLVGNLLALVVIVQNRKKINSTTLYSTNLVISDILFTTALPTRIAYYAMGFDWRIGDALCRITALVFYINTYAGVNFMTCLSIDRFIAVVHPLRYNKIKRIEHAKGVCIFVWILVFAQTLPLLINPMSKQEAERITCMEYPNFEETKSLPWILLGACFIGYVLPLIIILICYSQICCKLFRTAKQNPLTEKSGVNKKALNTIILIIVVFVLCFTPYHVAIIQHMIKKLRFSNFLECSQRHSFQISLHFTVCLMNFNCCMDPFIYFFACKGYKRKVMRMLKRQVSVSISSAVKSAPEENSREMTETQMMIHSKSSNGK
APJ antag = antagonists of human apelin receptor APJ, primary screen, CHO-K1 cells, beta-arrestin complementation, luminescence | inhibition, % at 20 µM | hit rate 0.32% among 330,000 | P35414 | AID 2521, 2010;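 active = inhibition above about 40% at 20 µM, limit read from the data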;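 also: cells challenged with 10 nM apelin-13 agonist together with compound; plate controls were apelin-13 plus DMSO wells for no effect and DMSO wells lacking apelin-13 for full effect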
CCR6 antagonist = CCR6 receptor antagonists, primary screen, cell-based, CHO-K1, luminescence, beta-arrestin, uHTS. C-C chemokine receptor type 6 (Homo sapiens), P51684. CHO-K1 CCR6 PathHunter beta-arrestin, CCL20-stimulated. inhibition, % at 20 µM. hit rate 0.49% among 340,000. AID 493098, 2011;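 active = compounds whose inhibition of the agonist-driven luminescence signal at 20 µM reaches about 50%, limit read from the data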;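 also: cells stimulated with CCL20 at 14 nM final; plate controls were DMSO with CCL20 for no effect and DMSO without agonist for full effect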
m5-HT2A agonist = mouse Htr2a agonists via beta-arrestin recruitment, primary screen, cell-based, luminescence | 5-hydroxytryptamine receptor 2A (Mus musculus), P35363 | AID 624169, 2012 | hit rate 0.66% among 360,000 | activation, % at 7.6 µM | CHO-K1 mHTR2A beta-arrestin complementation; percent of 30 µM serotonin response;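 active = activation above a run cutoff, the mean activation of all tested compounds plus 3 SD, cut at about 14% in these data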;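 also: 0% = plate median of compound wells and 100% = 30 µM serotonin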
APJ ag = agonists of human apelin receptor APJ, primary screen, CHO-K1 cells, PathHunter beta-arrestin, luminescence; P35414; 0% DMSO wells, 100% apelin; activation, % at 20 µM; hit rate 0.11% among 330,000; AID 2520, 2010;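 active = activation more than six SD over the plate average, tested at 20 µM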;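 also: 0% = DMSO alone and 100% = apelin-13 at 10 nM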
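Assay system: CHO-K1 APJ beta-arrestin complementation cell line / Compound: single test compound dose, 20 µM final, 1% DMSO / Times: overnight seeding, 90 min compound at 25 °C, 1 h detection / Technique: beta-gal luminescence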
CXCR6 inh = CXCR6 receptor inhibitors, primary screen, cell-based, beta-arrestin, luminescence, CHO-K1 PathHunter, 1536-well; AID 602244, 2012; hit rate 0.36% among 360,000; inhibition, % at 20 µM; in the data active = inhibition above about 34%, passing the limit was not always enough;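 also: antagonist mode with CXCL16 agonist at 10 nM final; 0% = 10 nM CXCL16 with DMSO and 100% = unstimulated wells without agonist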
APJ antag confirm = APJ antagonists blocking beta-arrestin recruitment, confirmation, cell-based, luminescence, single concentration, uHTS hits. AID 2766, 2010. inhibition, % at 20 µM. shares compounds with APJ antag. antagonist mode. hit rate 66% among 950; in the data active = inhibition above about 50%
Numbers without * were called inactive; / = no result shown. Rows were chosen to be rich in hits. Some 2.1% of all compounds tested hit in one or more screens of this group.

SMILES	EBI2 antag	APJ antag	CCR6 antagonist	m5-HT2A agonist	APJ ag	CXCR6 inh	APJ antag confirm
CCOc1ccc(N=Nc2c(=O)[nH]n3c(=O)cc(C)[nH]c23)cc1	7	47*	48	-5	-7	16	49
COC(=O)c1cc(N=Nc2sc(N)nc2C)cc(C(=O)OC)c1	11	45*	28	4	-4	8	27
Cc1ccc(NC(=O)Nc2ccc3c(c2)OCO3)c(Br)c1	-3	41*	10	-7	4	-1	16
O=C(NCc1ccc(Cl)cc1)c1cccc(S(=O)(=O)N2CCCC2)c1	-6	1	16	-11	-4	-3	/
COc1ccc(CCNC(=O)c2ccc(OCc3c(C)noc3C)c(OC)c2)cc1	-5	2	6	4	1	3	/
CN(C)CCCNC(=O)c1ccccn1	-10	-3	13	-4	-2	11	/
O=C(Nc1nc2ccc(F)cc2s1)c1ccccn1	/	77*	65*	/	-11	/	68*
CN1OC[C@@H]2CN(C(=O)C(C)(C)C)[C@H](c3ccc(-c4cccnc4)cc3)C[C@@H]21	-9	/	/	5	/	5	/
O=C1Nc2ccc(Br)cc2C1=Nc1ccc(-c2nnc3n2CCCCC3)cc1	/	49*	/	/	-19	/	126*
Cc1ccc(C(=O)CC(=O)c2ccc(C(C)(C)C)cc2)cc1	16	-2	22	-1	-3	-6	/
CCOC(=O)[C@H]1[C@H]2COc3ccc(C)cc3[C@@H]2N2C(=O)[C@@H](CO)NC(=O)[C@@]12C	-14	-8	8	5	-3	-2	/
CC(=O)Nc1ccc(Nc2ncnc3ccccc23)cc1	/	43*	/	/	-2	/	9
O=C(CN1c2ccccc2Sc2ccccc21)NNC(=S)Nc1ccc(Cl)cc1	5	51*	28	-2	-13	14	70*
CC(=O)c1c(C(C)=O)c(C)n(-c2cccc([N+](=O)[O-])c2)c1C	-7	5	15	5	-1	7	/
COc1cccc(NC(=S)N/N=C2\CC3CCC2(C)C3(C)C)c1 (stereo not given)	22	41*	55*	-5	-7	40	79*
O=C1Nc2ccc(F)cc2C12Nc1ccccc1-c1nnc(SCc3ccccc3Cl)nc1O2 (stereo not given)	19	53*	40	-7	-4	22	75*
O=C(Nc1ccc2oc(-c3cccnc3)nc2c1)c1ccc(Br)o1	-10	-13	4	2	5	-11	/
COc1ccc(N(Cc2cc3ccc(C)cc3[nH]c2=O)C(=O)C2CCCO2)cc1 (stereo not given)	7	-5	7	0	-2	-2	/
CCc1ccc(C(=O)COC(=O)CNC(=O)c2ccc(Br)o2)cc1	-5	8	12	-2	-3	-6	/
Cc1cc(C)nc(NNS(=O)(=O)c2c(F)cc(F)cc2Br)n1	22	67*	47	11	-11	33	114*
C#CCOCCOCCOCCNc1nc(N2CCN(C(=O)CCCCCCCCCCNC(=O)[C@H]([C@@H](C)CC)n3cc(CCCCCN)nn3)CC2)nc(N2CCN(C(=O)CCCCCCCCCCNC(=O)[C@H](CCCCN)n3cc(CCCC(=O)O)nn3)CC2)n1	-7	15	13	1	-5	-1	/
COc1ccc(-c2cc(C(=O)NC3CCCC3)c3ccccc3n2)cc1OC	4	27	5	1	-2	10	/
COc1ccc(-c2c3c(nc4sc(C(=O)Nc5cc(C)on5)c(N)c24)CCC3)cc1	25	55*	9	-1	-17	10	30
C#CCN(C[C@@H]1[C@@H](OC(=O)NCc2ccccc2F)[C@@H](OC(=O)NCc2ccccc2F)Cn2c(=O)n(CCCCCC)c(=O)n21)S(=O)(=O)c1ccc(C)cc1	14	/	/	-9	/	6	/
CN=C(NC(=O)Nc1c(C)cccc1C)NC(=O)Nc1c(C)cccc1C	-2	5	14	4	0	7	/
SMILES	EBI2 antag	APJ antag	CCR6 antagonist	m5-HT2A agonist	APJ ag	CXCR6 inh	APJ antag confirm
CC1CC(=O)Nc2ccccc2N1S(=O)(=O)c1ccccc1 (stereo not given)	1	60*	-3	-1	3	-4	45
Cc1cc(Nc2nc3ccccc3nc2Cl)n(-c2ccc([N+](=O)[O-])cc2)n1	40	49*	56*	0	-12	33	-2
N#CC(c1ccc(Cl)cc1)c1ccc2c(C(F)(F)F)cc(C(F)(F)F)nc2n1 (stereo not given)	4	47*	56*	-1	-6	45*	76*
CC(=O)c1ccc(NC(=O)CCC(=O)OCC(=O)c2cccc([N+](=O)[O-])c2)cc1	2	43*	55*	1	-14	22	77*
CCOC(=O)[C@H]1[C@H]2COc3cc(OC)ccc3[C@@H]2N2C(=O)[C@@H](CO)NC(=O)[C@@]12C	/	51*	/	/	-9	/	88*
CC(C)(C)N(Cc1ccccc1)C(=O)c1cc2ccccc2o1	15	45*	21	-3	-2	2	23
O=C(N/N=C/c1ccc(O)c([N+](=O)[O-])c1)C1CC1(c1ccccc1)c1ccccc1 (stereo not given)	9	41*	34	7	-4	27	16
COc1cc(/C=C(\C#N)c2nc3ccccc3s2)cc([N+](=O)[O-])c1O	15	51*	60*	-4	-9	44*	88*
O=C(NCCOC(=O)c1cccs1)c1cccnc1	3	65*	-9	-4	-4	3	25
O=C(NNC(=S)Nc1ccc(Cl)cc1Cl)c1ccc(N2CCOCC2)c([N+](=O)[O-])c1	9	40*	27	-2	-5	25	62*
OC1CN=C2CCCc3c2n(c2ccc(Cl)cc32)C1 (stereo not given)	18	61*	68*	-9	-11	52*	101*
CC1(C)Cc2c(c(N3CCOCC3)nc3sc4c(NN)ncnc4c23)CS1	16	60*	56*	2	-16	14	89*
O=C(NNc1ncccc1-n1cccc1)c1ccc(Cl)cc1	-8	2	12	-7	-3	2	/
Cc1ccc(Nc2ccc(N3CCN(c4ccc([N+](=O)[O-])cc4)CC3)nn2)cc1	8	5	7	4	0	5	/
Cc1ccc2[nH]cc(S(=O)(=O)c3ccc(C(C)C)cc3)c(=O)c2c1	-4	-7	12	3	-3	1	/
Cc1ccc(C(=O)CNc2cccc([N+](=O)[O-])c2)cc1	22	55*	22	-2	-4	13	39
COc1ccc(N=C2C(=O)N3c4c(cccc42)C(C)=CC3(C)C)cc1	-2	46*	50*	0	-3	30	89*
COc1cc(OC)cc(C(=O)Nc2cccc3cccnc23)c1	3	-21	8	2	1	3	/
